Results as given in ChEMBL document CHEMBL2176925, “Novel ¹⁸F-labeled benzoxazole derivatives as potential positron emission tomography probes for imaging of cerebral β-amyloid plaques in Alzheimer's disease” (J Med Chem, 2012).

Assays:
[1] = test system: Kidney; assay: Drug uptake in ddY mouse kidney at 370 kBq/100 ul, iv at 10 mins by gamma-counting analysis; type: ADME, organism-based; settings: in vivo
In short: (§1)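 Normal male ddY mice (5 weeks, 20−22 g, n = 5) received 370 kBq of tracer in 100 μL saline with 5% EtOH via tail vein. Mice were sacrificed at set times after injection, and organs were excised, weighed and γ-counted against diluted injectate aliquots. Values are %ID per gram, except stomach and intestine as %ID per organ, given as mean ± SD of 5 mice.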

[2] = test system: Kidney; assay: Drug uptake in ddY mouse kidney at 370 kBq/100 ul, iv at 2 mins by gamma-counting analysis; type: ADME, organism-based; settings: in vivo; in short: as §1
[3] = test system: Lung; assay: Drug uptake in ddY mouse lung at 370 kBq/100 ul, iv at 30 mins by gamma-counting analysis; type: ADME, organism-based; settings: in vivo, 0.5 h; in short: as §1
[4] = test system: Lung; assay: Drug uptake in ddY mouse lung at 370 kBq/100 ul, iv at 60 mins by gamma-counting analysis; type: ADME, organism-based; settings: in vivo, 1 h; in short: as §1
[5] = test system: Lung; assay: Drug uptake in ddY mouse lung at 370 kBq/100 ul, iv at 10 mins by gamma-counting analysis; type: ADME, organism-based; settings: in vivo; in short: as §1
[6] = test system: Spleen; assay: Drug uptake in ddY mouse spleen at 370 kBq/100 ul, iv at 60 mins by gamma-counting analysis; type: ADME, organism-based; settings: in vivo, 1 h; in short: as §1
[7] = test system: Spleen; assay: Drug uptake in ddY mouse spleen at 370 kBq/100 ul, iv at 2 mins by gamma-counting analysis; type: ADME, organism-based; settings: in vivo; in short: as §1
[8] = test system: Liver; assay: Drug uptake in ddY mouse liver at 370 kBq/100 ul, iv at 30 mins by gamma-counting analysis; type: ADME, organism-based; settings: in vivo, 0.5 h; in short: as §1
[9] = test system: Liver; assay: Drug uptake in ddY mouse liver at 370 kBq/100 ul, iv at 10 mins by gamma-counting analysis; type: ADME, organism-based; settings: in vivo; in short: as §1
[10] = test system: Lung; assay: Drug uptake in ddY mouse lung at 370 kBq/100 ul, iv at 2 mins by gamma-counting analysis; type: ADME, organism-based; settings: in vivo; in short: as §1
[11] = test system: Liver; assay: Drug uptake in ddY mouse liver at 370 kBq/100 ul, iv at 2 mins by gamma-counting analysis; type: ADME, organism-based; settings: in vivo; in short: as §1
[12] = test system: Heart; assay: Drug uptake in ddY mouse heart at 370 kBq/100 ul, iv at 60 mins by gamma-counting analysis; type: ADME, organism-based; settings: in vivo, 1 h; in short: as §1
[13] = test system: Heart; assay: Drug uptake in ddY mouse heart at 370 kBq/100 ul, iv at 30 mins by gamma-counting analysis; type: ADME, organism-based; settings: in vivo, 0.5 h; in short: as §1
[14] = test system: Heart; assay: Drug uptake in ddY mouse heart at 370 kBq/100 ul, iv at 10 mins by gamma-counting analysis; type: ADME, organism-based; settings: in vivo; in short: as §1
[15] = test system: Heart; assay: Drug uptake in ddY mouse heart at 370 kBq/100 ul, iv at 2 mins by gamma-counting analysis; type: ADME, organism-based; settings: in vivo; in short: as §1
[16] = test system: Bone; assay: Drug uptake in ddY mouse bone at 370 kBq/100 ul, iv at 60 mins by gamma-counting analysis; type: ADME, organism-based, Bone element; settings: in vivo, 1 h; in short: as §1
[17] = test system: Bone; assay: Drug uptake in ddY mouse bone at 370 kBq/100 ul, iv at 2 mins by gamma-counting analysis; type: ADME, organism-based, Bone element; settings: in vivo; in short: as §1
[18] = test system: Bone; assay: Drug uptake in ddY mouse bone at 370 kBq/100 ul, iv at 30 mins by gamma-counting analysis; type: ADME, organism-based, Bone element; settings: in vivo, 0.5 h; in short: as §1
[19] = test system: Brain; assay: Drug uptake in ddY mouse brain at 370 kBq/100 ul, iv at 30 mins by gamma-counting analysis; type: ADME, organism-based; settings: in vivo, 0.5 h; in short: as §1
[20] = test system: Brain; assay: Drug uptake in ddY mouse brain at 370 kBq/100 ul, iv at 60 mins by gamma-counting analysis; type: ADME, organism-based; settings: in vivo, 1 h; in short: as §1
[21] = test system: Brain; assay: Drug uptake in ddY mouse brain at 370 kBq/100 ul, iv at 10 mins by gamma-counting analysis; type: ADME, organism-based; settings: in vivo; in short: as §1
[22] = test system: Brain; assay: Drug uptake in ddY mouse brain at 370 kBq/100 ul, iv at 2 mins by gamma-counting analysis; type: ADME, organism-based; settings: in vivo; in short: as §1
[23] = test system: Blood; assay: Drug uptake in ddY mouse blood at 370 kBq/100 ul, iv at 60 mins by gamma-counting analysis; type: ADME, organism-based; settings: in vivo, 1 h; in short: as §1
[24] = test system: Blood; assay: Drug uptake in ddY mouse blood at 370 kBq/100 ul, iv at 30 mins by gamma-counting analysis; type: ADME, organism-based; settings: in vivo, 0.5 h; in short: as §1
[25] = test system: Brain; assay: Drug uptake in healthy human brain at 370 kBq/100 ul after 1 hr by immunohistochemical staining method; type: ADME, tissue-based
In short: (§2)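 Paraffin sections of brain were used: C57BL6 mice (wild-type, 12 months), human AD (person) and normal human. Sections were deparaffinized through xylene and graded ethanol, then equilibrated 30 min in PBS (0.2 M, pH 7.4). Incubated 1 h at room temperature with tracer, 370 kBq/100 μL, washed 1 min in 50% ethanol and rinsed with water. Imaging plate exposed overnight. Plaques confirmed by thioflavin-S or anti-Aβ1-42 monoclonal immunostaining.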

[26] = test system: Brain; assay: Drug uptake in wild type C57BL6 mouse brain at 370 kBq/100 ul after 1 hr by thioflavinS-staining method; type: ADME, tissue-based; in short: as §2
[27] = test system: Brain; assay: Drug uptake in wild type C57BL6 mouse brain at 40.7 MBq, iv after 30 mins by autoradiographic analysis; type: ADME, organism-based; settings: in vivo, 0.5 h
In short: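 Wild-type C57BL6 mice (18 months) received 40.7 MBq tracer iv via the femoral vein in 100 μL saline with 5% EtOH. Decapitated at 30 min, and brains frozen in powdered dry ice. 20 μm sections exposed to an imaging plate for 8 h, then the same sections stained with thioflavin-S.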

[28] = n-Octanol-PBS buffer partition coefficient, log D of the compound at 370 kBq after 3 mins at pH 7.4; type: physicochemical
In short: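 For log D, tubes containing n-octanol and PBS were vortexed 3 min at room temperature and centrifuged 5 min at 3000 rpm. Weighed samples of the octanol (100 μL) and buffer (500 μL) layers were counted. Log D is the log of the ratio of counts per gram, octanol to PBS.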

[29] = test system: Brain; assay: Ratio of drug uptake in brain at 2 mins to drug uptake in brain at 60 mins in ddY mouse at 370 kBq/100 ul, iv; type: ADME, organism-based; settings: in vivo
In short: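 Tail-vein injection of 370 kBq/100 μL (saline, 5% EtOH) into male ddY mice (5 weeks, 20−22 g, n = 5). Brain excised at 2 and 60 min, weighed and γ-counted against diluted injectate. Uptake is %ID/g, and the ratio is brain at 2 min divided by brain at 60 min.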

[30] = test system: Intestine; assay: Drug uptake in ddY mouse intestine at 370 kBq/100 ul, iv at 60 mins by gamma-counting analysis; type: ADME, organism-based; settings: in vivo, 1 h; in short: as §1
[31] = test system: Intestine; assay: Drug uptake in ddY mouse intestine at 370 kBq/100 ul, iv at 10 mins by gamma-counting analysis; type: ADME, organism-based; settings: in vivo; in short: as §1
[32] = test system: Intestine; assay: Drug uptake in ddY mouse intestine at 370 kBq/100 ul, iv at 30 mins by gamma-counting analysis; type: ADME, organism-based; settings: in vivo, 0.5 h; in short: as §1
[33] = test system: Stomach; assay: Drug uptake in ddY mouse stomach assessed per organ at 370 kBq/100 ul, iv at 60 mins by gamma-counting analysis; type: ADME, organism-based; settings: in vivo, 1 h
In short: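 Male ddY mice (5 weeks, 20−22 g, n = 5) received tracer in saline with 5% EtOH, 370 kBq/100 μL, by tail vein. Killed at set times after dosing. Stomach removed, weighed and γ-counted against diluted aliquots of the injected dose. Reported as % injected dose per organ, mean ± SD of 5 mice.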

[34] = test system: Stomach; assay: Drug uptake in ddY mouse stomach assessed per organ at 370 kBq/100 ul, iv at 10 mins by gamma-counting analysis; type: ADME, organism-based; settings: in vivo; in short: as §1
[35] = test system: Kidney; assay: Drug uptake in ddY mouse kidney at 370 kBq/100 ul, iv at 60 mins by gamma-counting analysis; type: ADME, organism-based; settings: in vivo, 1 h; in short: as §1

| Drug uptake [1] | Drug uptake [2] | Drug uptake [3] | Drug uptake [4] | Drug uptake [5] | Drug uptake [6] | Drug uptake [7] | Drug uptake [8] | Drug uptake [9] | Drug uptake [10] | Drug uptake [11] | Drug uptake [12] | Drug uptake [13] | Drug uptake [14] | Drug uptake [15] | Drug uptake [16] | Drug uptake [17] | Drug uptake [18] | Drug uptake [19] | Drug uptake [20] | SMILES | also measured |
| --- | --- | --- | --- | --- | --- | --- | --- | --- | --- | --- | --- | --- | --- | --- | --- | --- | --- | --- | --- | --- | --- |
| 8.45 % ID/g | 12.88 % ID/g | 5.3 % ID/g | 5.22 % ID/g | 5.64 % ID/g | 3.42 % ID/g | 3.9 % ID/g | 19.31 % ID/g | 23.15 % ID/g | 8.18 % ID/g | 20.28 % ID/g | 4.32 % ID/g | 4.84 % ID/g | 4.78 % ID/g | 8.57 % ID/g | 5.78 % ID/g | 3.17 % ID/g | 3.74 % ID/g | 4.07 % ID/g | 3.04 % ID/g | CNc1ccc(-c2nc3cc(OCCOCCOCC[18F])ccc3o2)cc1 | Drug uptake [21]: 4.41 % ID/g; Drug uptake [22]: 8.12 % ID/g; Drug uptake [23]: 4.87 % ID/g; Drug uptake [24]: 4.67 % ID/g; Drug uptake [25]: Not Active; Drug uptake [26]: Not Active; Drug uptake [27]: Not Active; logD at 0.05 h [28]: 3.09; Ratio [29]: 2.67; Drug uptake [30]: 23.91 % ID/g; Drug uptake [31]: 25 % ID/g; Drug uptake [32]: 23.92 % ID/g; Drug uptake [33]: 1.87 %ID; Drug uptake [34]: 2.36 %ID; Drug uptake [35]: 5.4 % ID/g |
| 5.18 % ID/g | 8.71 % ID/g | 3.28 % ID/g | 3.22 % ID/g | 3.64 % ID/g | 2.25 % ID/g | 3.6 % ID/g | 9.2 % ID/g | 11.36 % ID/g | 5.18 % ID/g | 13.04 % ID/g | 3.13 % ID/g | 3.14 % ID/g | 3.52 % ID/g | 5.55 % ID/g | 3.45 % ID/g | 1.18 % ID/g | 1.96 % ID/g | 2.5 % ID/g | 2.12 % ID/g | CN(C)c1ccc(-c2nc3cc(OCCOCCOCC[18F])ccc3o2)cc1 | Drug uptake [21]: 3.37 % ID/g; Drug uptake [22]: 5.29 % ID/g; Drug uptake [23]: 3.33 % ID/g; Drug uptake [24]: 2.84 % ID/g; Drug uptake [25]: Not Active; Drug uptake [26]: Not Active; Drug uptake [27]: Not Active; logD at 0.05 h [28]: 3.45; Ratio [29]: 2.5; Drug uptake [30]: 15.82 % ID/g; Drug uptake [31]: 15.7 % ID/g; Drug uptake [32]: 22.59 % ID/g; Drug uptake [33]: 1.41 %ID; Drug uptake [34]: 1.37 %ID; Drug uptake [35]: 3.68 % ID/g |
